Measurements of several laboratories.
Lines come from different studies, so protocols differ.
Target: Phosphorylase b kinase gamma catalytic chain, skeletal muscle/heart isoform (PHKG1, Homo sapiens, UniProt Q16816)

O=C1Nc2ccc(Cl)cc2C1=Cc1cc(Cl)c(O)c(Cl)c1 — remaining signal (cell-free assay; 0.5 µM): 86.4%
N[C@@H]1CCN(c2nccc(-c3cnn4ncccc34)n2)C1 — remaining binding (binding; 1 µM): 100%
Nc1nc(Nc2ccccc2)sc1C(=O)c1c(F)cccc1F — remaining activity (enzyme activity, inhibitor; 10 µM): 88%
CC(=O)Nc1c(C(C)=O)c(=O)n(C)c2nc(-c3ccc(Cl)cc3Cl)c(-c3ccc(Cl)cc3)cc12 — remaining binding (cell-free assay, competition with immobilised ligand; 1 µM): 100%
c1ccc(CNc2nc(N3CCOc4ccccc43)nc3c2CCCC3)cc1 — inhibition (target engagement in cells, inhibitor, chemoproteomics; 20 mM): 2%
Oc1cccc(-c2nc(N3CCOCC3)c3oc4ncccc4c3n2)c1 — remaining activity (enzyme activity, inhibitor; 10 µM): 84%
CNCc1ccccc1-c1csc([C@H](C)Nc2nc(C)nc3cc(OC)c(OC)cc23)c1 — remaining binding (cell-free assay, competition with immobilised ligand; 1 µM): 87%
CN1CC(Oc2cnc(C#N)cc2-c2ccn3nc(NC(=O)C4CC4)cc3c2)C1 — inhibition (enzyme activity, inhibitor; 1 µM): 8%
CS(=O)(=O)N1CCCC(NC(=O)[C@H](CCC2CCCCC2)NC(=O)c2ccc(CNc3ncnc4c3nnn4-c3ccccc3)cc2)C1 (some centres unmarked) — remaining binding (cell-free assay, competition with immobilised ligand; 0.1 µM): 87%
CCCS(=O)(=O)Nc1ccc(F)c(C(=O)c2c[nH]c3ncc(-c4ccc(Cl)cc4)cc23)c1F — inhibition (enzyme activity, inhibitor; 1 µM): < 20%
CC(C)(C)c1nc(-c2cccc(NS(=O)(=O)c3c(F)cccc3F)c2F)c(-c2ccnc(N)n2)s1 — remaining activity (enzyme activity, inhibitor, radiometric; 1 µM): 97%
O=C(Nc1cnc(Oc2ccc(F)cc2)nc1)N1CCc2ncccc2[C@@H]1c1ccc(F)cc1 — remaining binding (cell-free assay, competition with immobilised ligand; 1 µM): 100%
Cc1ccc(C(=O)NCc2ccsc2)cc1C#Cc1cn(C(C)C)c2ncnc(N)c12 — activity vs control (enzyme activity, inhibitor; 1 µM): 107%
COc1cc2ncnc(Nc3ccc(Oc4ccccc4)c(C)c3C)c2cc1OC — inhibition (enzyme activity, inhibitor; 1 µM): 2%
Nc1nc(NC2CCCCC2)sc1C(=O)c1ccccc1 — remaining activity (enzyme activity, inhibitor; 10 µM): 105%
Cc1sc(C(=O)NC2COC2)cc1-n1cc(NC(=O)Nc2c(F)cccc2Cl)cn1 — remaining activity (enzyme activity, inhibitor; 10 µM): 84%
COc1cccc(CNC(=O)c2nc3scc(COCc4ccc(C(=O)O)cc4)c3c(=O)[nH]2)c1 — remaining binding (cell-free assay, competition with immobilised ligand; 1 µM): 100%
FC(F)c1nc2ccccc2n1-c1nc(N2CCOCC2)nc(N2CCOCC2)n1 — remaining activity (enzyme activity, inhibitor; 10 µM): 94%
C[C@@H]1CN(c2cc(-c3nn(C)c4ccc(OC5(C)CC5)cc34)ncn2)C[C@H](C)O1 — remaining binding (cell-free assay, competition with immobilised ligand; 1 µM): 90%
N#CCCc1ccc2c(c1)-c1[nH]c3ccc([N+](=O)[O-])cc3c1CC(=O)N2 — remaining signal (cell-free assay; 0.5 µM): 7.72%
